Screening results (PubChem)
SUMO Mot1 rescue – inhibitors of SUMOylation pathway: yeast Mot1-301 growth rescue; growth rescue, % at 18.8 µM; 320,000 tested, 1% active; S. cerevisiae Mot1-301 growth rescue, ATP luminescence, 38.5C; percent above DMSO median, 100 means doubled;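 active means every valid replicate shows activation above 250% relative to neutral control wells; inactive means the rest, any valid replicate at or below 250%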;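 further: OY570 slx delta 5 strain wells were the positive control but not used for scaling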
C2C12 statin – suppressors of simvastatin-induced myotoxicity in C2C12 myotubes. ATP luminescence, 48 h; scaled: DMSO 0, geranylgeraniol control 100. 330,000 tested, 0.78% active. rescue of ATP level, % at 7.49 µM. AID 602340;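 active means mean ATP rescue above about 67%, or every replicate alone reaching that limit, limit read from the data, passing the limit was not always enough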;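 further: myotubes were challenged with 10 µM simvastatin during compound exposure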
ASAP1 GAP inh – ASAP1 ArfGAP inhibition; ASAP1-stimulated ARF1 GTP hydrolysis, GDP FP detection; inhibition, % at 16.5 µM; 360,000 tested, 0.19% active; Q9ULH1; in the data active means inhibition above about 25%;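 further: 0% = vehicle with enzyme and substrate and 100% = no enzyme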
ARFGAP1 inhibitor – inhibitors of rat ARFGAP1 | Q62848 | Arfgap1-stimulated ARF1 GTP hydrolysis, GDP FP detection | inhibition, % at 16.5 µM | 360,000 tested, 0.26% active;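 active means inhibition above a per-plate limit, mean inhibition of low control wells plus 3 SD, cut at about 25% in these data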;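 further: 0% = DMSO wells with enzyme and 100% = wells lacking Arfgap1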
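Material – truncated rat Arfgap1 GAP domain · Buffer or medium – HEPES-based buffer, pH 7.5 · Reagent – human ARF1(Δ1-17)-GTP substrate · Dosing – 16.5 µM single point, 1.26% DMSO · Schedule – GTP hydrolysis reaction 2 h at 25 °C · Technique – GDP detection by fluorescence polarization · Benchmarks – No-Arfgap1 wells (100%) versus DMSO full-reaction wells (0%) · Repeats – single replicate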
A3A deaminase – human APOBEC3A DNA deaminase inhibition | P31941 | recombinant A3A, FAM/TAMRA ssDNA deamination fluorescence | inhibition, % at 20 µM | 330,000 tested, 0.41% active | AID 493011;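 active means at least 40% inhibition at 20 µM here, with at most 30% in a related deaminase screen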;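 further: plate controls were A3A with DMSO for no effect and wells lacking A3A enzyme for full effect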
Target sequence (P31941 whole entry, looked up): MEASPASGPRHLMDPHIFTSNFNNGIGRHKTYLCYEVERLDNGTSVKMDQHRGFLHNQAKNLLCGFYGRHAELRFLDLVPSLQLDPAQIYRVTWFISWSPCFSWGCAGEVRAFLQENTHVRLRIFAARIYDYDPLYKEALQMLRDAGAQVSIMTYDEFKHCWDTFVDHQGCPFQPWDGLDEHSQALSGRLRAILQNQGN
A3G deaminase – blocks human APOBEC3G single-stranded DNA deamination. Q9HC16. recombinant A3G, ssDNA deamination FAM/TAMRA fluorescence. inhibition, % at 20 µM. 330,000 tested, 0.28% active;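 active means inhibition of at least 40% at 20 µM, with no more than 30% in the related APOBEC3A deaminase screen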;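 further: plate controls were DMSO wells with A3G for no effect and wells lacking A3G enzyme for full effect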
Target sequence (Q9HC16 whole entry, looked up): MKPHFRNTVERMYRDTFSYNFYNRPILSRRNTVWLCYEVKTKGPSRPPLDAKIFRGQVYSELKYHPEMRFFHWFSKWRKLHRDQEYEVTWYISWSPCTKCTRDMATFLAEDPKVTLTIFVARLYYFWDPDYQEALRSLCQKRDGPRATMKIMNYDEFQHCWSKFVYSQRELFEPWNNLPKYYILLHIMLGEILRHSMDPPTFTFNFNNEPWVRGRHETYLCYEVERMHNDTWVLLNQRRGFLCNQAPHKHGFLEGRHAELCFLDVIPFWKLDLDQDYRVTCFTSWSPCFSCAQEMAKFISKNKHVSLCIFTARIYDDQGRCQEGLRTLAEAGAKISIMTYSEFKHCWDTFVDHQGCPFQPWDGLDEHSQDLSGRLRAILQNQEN
APOBEC3A confirm – APOBEC3A (human) deaminase inhibition, confirmed; shares compounds with A3A deaminase; recombinant A3A, ssDNA deaminase UDG fluorescence assay; inhibition, % at 20 µM; 1,400 tested, 63% active; AID 493151;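 active means inhibition reaching a set limit, 80% of the first screen's cutoff, at 20 µM in any replicate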;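 further: plate controls were DMSO wells with A3A for no effect and wells lacking A3A enzyme for full effect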
UDG A3A counter – counter-screen for APOBEC3A inhibitors: UDG; shares compounds with A3A deaminase; UDG counterscreen, FAM/TAMRA uracil oligo fluorescence; inhibition, % at 20 µM; 1,000 tested, under 10 active; AID 504714; call rule not given here
Active calls of the source: *; x = no result given. Compounds with a hit are over-represented: about 2.1% of the library has one in this group of screens.

SMILES	SUMO Mot1 rescue	C2C12 statin	ASAP1 GAP inh	ARFGAP1 inhibitor	A3A deaminase	A3G deaminase	APOBEC3A confirm	UDG A3A counter
Cc1ccc(-c2cnc3c(c2)C(=O)N([C@@H](C)CO)C[C@H](C)[C@H](CN(C)C(=O)Cc2ccccc2)O3)cc1	x	37	x	x	x	x	x	x
CCOC(=O)CC(NS(=O)(=O)c1ccc2[nH]cc(C(=O)O)c(=O)c2c1)c1ccc(OCC)c(OC)c1 (centres undefined)	7	4	4	-11	47*	14	33*	x
Cc1ccc(Sc2nc3c(c(=O)[nH]c(=O)n3C)n2CCc2ccccc2)cc1	-6	-75	11	-1	-2	-8	x	x
COc1cc(C)c(S(=O)(=O)NCc2ccc3c(c2)OCO3)cc1C	1	-5	3	11	-4	-3	x	x
C[C@H]1CN([C@@H](C)CO)C(=O)Cc2cc(NC(=O)CCC(F)(F)F)ccc2O[C@@H]1CN(C)C(=O)Nc1cccc2ccccc12	x	-8	x	x	x	x	x	x
Cc1ccc(CSCc2ccc(C(=O)NCC3CCCO3)o2)cc1 (centres undefined)	121	x	-2	2	2	-3	x	x
CC(C)C[C@H](NC(=O)c1[nH]cnc1C(=O)Nc1ccc(CNC(=O)OC(C)(C)C)cc1)C(=O)OC(C)(C)C	-20	22	18	19	-2	-2	x	x
CC(C)CC#Cc1ccc2c(c1)O[C@@H](CN(C)C(=O)Cc1ccccc1)[C@H](C)CN([C@@H](C)CO)S2(=O)=O	x	-43	x	x	x	x	x	x
CCc1ccc(NC(=O)Cn2c(=O)n(CCCC(=O)NCc3ccco3)c(=O)c3ccccc32)cc1	-8	x	-1	-5	-3	-5	x	x
COc1ccc(CN2C[C@H](C)[C@@H](OC)CN(C)C(=O)c3cc(NC(=O)C4CC4)ccc3OC[C@@H]2C)cc1	x	-8	x	x	x	x	x	x
Cc1ccccc1/C=C/c1cc[n+](C)cc1	-10	x	-4	17	59*	19	73*	-3
COc1ccc(C(=O)NC2CCN(CC(=O)N3CCCCC3)CC2)cc1	-5	-2	14	-5	41*	4	6	x
c1ccc(Sc2cccc3ccccc23)c(CNC2=NCCN2)c1	-25	x	4	-7	58*	18	75*	2
CC(C)c1nnc(NC(=O)COc2ccc3c(c2)OCO3)s1	-1	2	-2	-2	-2	-15	x	x
Cc1c(N2C(=O)/C(=C/c3ccccc3)SC2=S)c(=O)n(-c2ccccc2)n1C	-14	19	4	-7	4	0	x	x
CCN1CCN(c2ccc(NC(=O)c3ccc4c(c3)OCCO4)cc2C)CC1	x	-21	7	10	74*	19	73*	-1
CC[n+]1ccc(C)c2cc(S(=O)C(F)(F)F)ccc21 (centres undefined)	346	2	x	x	2	-1	x	x
Cc1ccc(-n2nnnc2SCC(=O)N2CCCCC2)cc1	-13	-1	-9	0	3	-3	x	x
C[n+]1cccc(C(=O)NCC2CCCO2)c1 (centres undefined)	4	x	-1	0	79*	24	75*	1
CN1C(=O)c2cc(NC(=O)c3cnccn3)ccc2OC[C@H]2O[C@H](CC(=O)O)CC[C@H]21	x	-11	x	x	x	x	x	x
O=C(Nc1ccc(NC(=O)C2CC2)cn1)c1ccccc1Cl	-1	-15	7	7	43*	-2	-6	-1
C[N+]1(CN2C(=O)C3C4C=CC(C4)C3C2=O)CCCCC1 (centres undefined)	-4	x	10	2	68*	25	68*	-2
CCCC#Cc1ccc([C@@H]2[C@@H](CO)N3CCCCN(Cc4cccnc4)C[C@H]23)cc1	x	29	x	x	x	x	x	x
COc1ccc(C(CC(=O)N2CCCC(C)C2)c2c(OC)cc(OC)c3c(-c4ccccc4)cc(=O)oc23)cc1 (centres undefined)	-10	-4	-4	1	69*	18	63*	-1
O=C(NCc1ccccc1Cl)c1cc(=O)[nH]c2ccccc12	-9	4	6	4	52*	3	15	x
SMILES	SUMO Mot1 rescue	C2C12 statin	ASAP1 GAP inh	ARFGAP1 inhibitor	A3A deaminase	A3G deaminase	APOBEC3A confirm	UDG A3A counter
Cc1ccc(S(=O)(=O)CCC(=O)Nc2ccc3nc(C)sc3c2)cc1	-6	-1	-4	13	2	-3	x	x
CCC1=C(CC2NCCc3ccccc32)CC2c3cc(OC)c(OC)cc3CCN2C1 (centres undefined)	x	x	-3	-6	x	x	x	x
CN(C)c1ccc(NC(=O)C(=O)C2C(=O)Nc3ccccc32)cc1 (centres undefined)	229	-4	-2	-9	0	-1	x	x
COCc1cc(C)nc(Sc2nc3c(c(=O)n(C)c(=O)n3C)n2C)c1C#N	x	5	14	3	50*	13	44*	-3
CC(C)CC#Cc1ccc2c(c1)O[C@H](CN(C)Cc1ccccc1F)[C@H](C)CN([C@@H](C)CO)S2(=O)=O	x	-110	x	x	x	x	x	x
COCC#Cc1cnc2c(c1)C(=O)N([C@H](C)CO)C[C@H](C)[C@@H](CN(C)C(=O)C1CCCCC1)O2	x	-2	x	x	x	x	x	x
C[N+]1(CCn2ccc3ccccc32)CCCCC1	0	x	14	-5	63*	14	68*	-1
CCCNC(=O)[C@@H]1[C@@H](CO)[C@@H]2Cn3c(ccc(-c4cccc(F)c4)c3=O)[C@H]1N2CCC	x	1	x	x	x	x	x	x
COc1ccc(NC(=O)Nc2ccc3c(c2)CC(=O)N([C@@H](C)CO)C[C@H](C)[C@H](CN(C)S(=O)(=O)c2cccs2)O3)cc1	x	7	x	x	x	x	x	x
CCC(=O)Nc1ccc2c(c1)C(=O)N(C)[C@@H]1CC[C@H](CC(=O)NCc3ccccc3)O[C@@H]1CO2	x	2	x	x	x	x	x	x
O=[N+]([O-])c1ccc(N/N=C2\CC3CC=CC23)c([N+](=O)[O-])c1 (centres undefined)	3	x	3	2	9	5	x	x
Cc1ccccc1-n1c2nc(=O)n(C)c(=O)c-2cc2ccccc21	169	x	0	5	1	-3	x	x
CC(C)NC(=O)N(C)C[C@@H]1Oc2ccc(NC(=O)Cc3ccccc3)cc2C(=O)N([C@@H](C)CO)C[C@@H]1C	x	5	x	x	x	x	x	x
Cc1ccc(/C=N/Nc2nc(N3CCOCC3)nc(N3CCOCC3)n2)o1	169	x	-3	-2	53*	-3	33*	2
C[C@H](NC(=O)[C@H]1N[C@H]2c3ccc(C4=CCCC4)c(=O)n3C[C@H]2[C@@H]1CO)c1ccccc1	x	10	x	x	x	x	x	x
CCN(CC(=O)Nc1cc(Cl)ccc1C)C(=O)c1cc([N+](=O)[O-])ccc1N1CCOCC1	-14	-9	-13	10	80*	3	0	x
